# Reference: ChEMBL document CHEMBL1152833, “Synthesis of some novel N4-(naphtha[1,2-d]thiazol-2-yl)semicarbazides as potential anticonvulsants” (Eur J Med Chem, 2009)
# Active and inactive are the calls of the source.
# Experiments:
# Mus musculus [1] = test: Antioxidant activity against PTZ-induced lipid peroxidation in Swiss albino mouse brain assessed as malondialdehyde content per mg of protein at 100 mg/kg, ip preincubated for 30 mins before PTZ challenge measured after 4 hrs by TBARS assay; assay type: functional; conditions: route intraperitoneal
# Summary of the method: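 Mice were dosed 100 mg/kg i.p. 30 min before PTZ 85 mg/kg, and brains were homogenized after 4 h. For TBARS, homogenate supernatant was heated with SDS, acetic acid and 0.8% thiobarbituric acid at 95 °C for 1 h. The product was extracted into n-butanol/pyridine and read at 532 nm. Results are pmol MDA/mg protein, n=6, mean ± SEM.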
# Mus musculus [2] = test: Antioxidant activity against PTZ-induced decrease in superoxide dismutase activity in Swiss albino mouse brain assessed as enzyme units per mg of protein causing 50% inhibition in NBT reduction rate at 100 mg/kg, ip administered 30 mins before PTZ challenge measured after 4 hrs; assay type: functional; conditions: route intraperitoneal
# Summary of the method: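 Same mouse dosing: 100 mg/kg i.p. 30 min before PTZ 85 mg/kg, brains taken at 4 h. Total SOD was measured in the ethanol phase of an ethanol/chloroform (5:3) extract, as inhibition of NBT reduction by xanthine–xanthine oxidase. One unit gives 50% inhibition; activity is expressed per mg protein (Lowry). n=6, mean ± SEM.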
# Mus musculus [3] = test: Anticonvulsant activity in ip dosed Swiss albino mouse assessed as minimum drug concentration required for inhibition of pentylenetetrazole-induced seizures in half or more of mouse after 0.5 hrs by scPTZ test; assay type: functional
# Summary of the method: (§1)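 Male Swiss albino mice (18–25 g) were dosed i.p. at 30, 100 and 300 mg/kg, examined at 0.5 and 4 h. PTZ 85 mg/kg (CD97) was given and the animals were […]. Protection meant absence of any threshold convulsion, i.e. clonic spasm lasting at least 5 s. The value is the minimum dose active in half or more of the mice.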
# Mus musculus [4] = test: Anticonvulsant activity against maximal electroshock-induced seizures in Swiss albino mouse at 300 mg/kg, ip after 4 hrs by MES test; assay type: functional, organism-based; parameters: dose 300 mg/kg
# Summary of the method: (§2)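 Male Swiss albino mice (18–25 g) received compound i.p. at 30, 100 and 300 mg/kg. MES seizures were induced after 0.5 and 4 h, with a drop of 0.9% saline placed in the eye before the electrodes went on. Protection meant abolition of the hind-limb tonic extensor component. The tabulated value is the minimum dose protecting half or more of the mice.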
# Mus musculus [5] = test: Anticonvulsant activity in ip dosed Swiss albino mouse assessed as minimum drug concentration required for inhibition of pentylenetetrazole-induced seizures in half or more of mouse after 4 hrs by scPTZ test; assay type: functional; summary of the method: as §1
# Mus musculus [6] = test: Neurotoxicity in ip dosed Swiss albino mouse assessed as minimum drug concentration required for falling off the rotarod by half or more of mouse after 4 hrs by rotarod test; assay type: toxicity, organism-based; conditions: in vivo
# Summary of the method: (§3)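 Rotarod test in male Swiss albino mice (18–25 g) after i.p. dosing at 30, 100 and 300 mg/kg, read at 0.5 and 4 h. Mice falling within 30 s in a pre-check were excluded. Neurotoxicity was scored as the minimum dose at which half or more of the mice fell off the rod.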
# Mus musculus [7] = test: Neurotoxicity in ip dosed Swiss albino mouse assessed as minimum drug concentration required for falling off the rotarod by half or more of mouse after 0.5 hrs by rotarod test; assay type: toxicity, organism-based; conditions: in vivo; summary of the method: as §3
# Mus musculus [8] = test: Anticonvulsant activity in ip dosed Swiss albino mouse assessed as minimum drug concentration required for inhibition of maximal electroshock-induced seizure in half or more of mouse after 0.5 hrs by MES test; assay type: functional; summary of the method: as §2
# Mus musculus [9] = test: Anticonvulsant activity in ip dosed Swiss albino mouse assessed as minimum drug concentration required for inhibition of maximal electroshock-induced seizure in half or more of mouse after 4 hrs by MES test; assay type: functional; summary of the method: as §2
# Mus musculus [10] = test: Toxicity to Swiss albino mouse assessed as mortality following tonic extension at 300 mg/kg, ip after 0.5 hrs; assay type: organism-based; parameters: dose 300 mg/kg, route intraperitoneal; conditions: in vivo
# Mus musculus [11] = test: Anticonvulsant activity against pentylenetetrazole-induced seizures in Swiss albino mouse at 300 mg/kg, ip after 4 hrs by scPTZ test; assay type: functional, organism-based; parameters: dose 300 mg/kg; summary of the method: as §1
# Mus musculus [12] = test: Neurotoxicity in Swiss albino mouse at 300 mg/kg, ip after 4 hrs by rotarod test; assay type: toxicity, organism-based; parameters: dose 300 mg/kg, route intraperitoneal; conditions: in vivo; summary of the method: as §3
# Mus musculus [13] = test: Anticonvulsant activity against maximal electroshock-induced seizures in Swiss albino mouse at 300 mg/kg, ip after 0.5 hrs by MES test; assay type: functional, organism-based; parameters: dose 300 mg/kg; summary of the method: as §2
# Mus musculus [14] = test: Neurotoxicity in Swiss albino mouse at 300 mg/kg, ip after 0.5 hrs by rotarod test; assay type: toxicity, organism-based; parameters: dose 300 mg/kg, route intraperitoneal; conditions: in vivo
# Summary of the method: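 Male Swiss albino mice (18-25 g) received the compound i.p. at 30, 100 or 300 mg/kg and were tested on the rotarod 0.5 and 4 h later. Mice were pre-checked, and any that fell off within 30 s were excluded. Neurotoxicity was scored as falling off the rod. The value is the minimum dose affecting half or more of the mice.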
# Mus musculus [15] = test: Anticonvulsant activity against pentylenetetrazole-induced seizures in Swiss albino mouse at 300 mg/kg, ip after 0.5 hrs by scPTZ test; assay type: functional, organism-based; parameters: dose 300 mg/kg; summary of the method: as §1
# Rattus norvegicus [16] = test: Neurotoxicity in Wistar albino rat at 50 mg/kg, po by rotarod test; assay type: toxicity, organism-based; parameters: dose 50 mg/kg, route oral; conditions: in vivo
# Rattus norvegicus [17] = test: Anticonvulsant activity against pentylenetetrazole-induced seizures in Wistar albino rat at 50 mg/kg, po up to 2 hrs by scPTZ test; assay type: functional, organism-based; parameters: dose 50 mg/kg
# Summary of the method: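 Male Wistar rats (100–125 g) were given compound orally at 50 mg/kg. They were challenged with scPTZ at 70 mg/kg at 0.25, 0.5, 1.0 and 2.0 h, and seizures were watched for. Protection meant absence of clonic spasm lasting at least 5 s. The score is the number of rats protected out of four.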
Structure (SMILES),Activity (Mus musculus [1]) [pmol],Activity (Mus musculus [2]),Activity (Mus musculus [3]) [mg/kg],Activity (Mus musculus [4]),Activity (Mus musculus [5]) [mg/kg],Activity (Mus musculus [6]) [mg/kg],Activity (Mus musculus [7]) [mg/kg],Activity (Mus musculus [8]) [mg/kg],Activity (Mus musculus [9]) [mg/kg],Activity (Mus musculus [10]),Activity (Mus musculus [11]),Activity (Mus musculus [12]),Activity (Mus musculus [13]),Activity (Mus musculus [14]),Activity (Mus musculus [15]),Activity (Rattus norvegicus [16]),Activity (Rattus norvegicus [17])
C1CCc2nnnn2CC1 [PENTYLENETETRAZOL],418,42,,,,,,,,,,,,,,,
O=C(N/N=C/c1ccccc1O)Nc1nc2c(ccc3ccccc32)s1,,,300,inactive,300,100,100,100,,,,,,,,,
CCC1(c2ccccc2)C(=O)NC(=O)NC1=O [PHENOBARBITAL],,,30,,30,300,100,100,30,,,,,,,,
O=C(N/N=C/c1ccc(O)cc1)Nc1nc2c(ccc3ccccc32)s1,,,,inactive,,,,,,Toxic,inactive,Non-toxic,inactive,Non-toxic,,,
NC(=O)N1c2ccccc2C=Cc2ccccc21 [CARBAMAZEPINE],,,100,,300,300,100,30,100,,,,,,,,
COc1ccc(/C=N/NC(=O)Nc2nc3c(ccc4ccccc43)s2)cc1,,,,inactive,,,,,,Toxic,inactive,Non-toxic,inactive,Non-toxic,,,
O=C(N/N=C/c1ccccc1)Nc1nc2c(ccc3ccccc32)s1,,,300,inactive,300,300,100,300,,,,,,,,,
O=C(N/N=C/c1ccccc1Cl)Nc1nc2c(ccc3ccccc32)s1,,,,,300,,300,,300,,,Non-toxic,inactive,,inactive,,
COc1cc(/C=N/NC(=O)Nc2nc3c(ccc4ccccc43)s2)ccc1O,,,300,,300,100,300,300,300,,,,,,,,
CCCC(CCC)C(=O)O [VALPROIC ACID],216,65,300,inactive,,,,,,,inactive,Non-toxic,inactive,Non-toxic,,,
O=C(N/N=C1\C(=O)Nc2ccccc21)Nc1nc2c(ccc3ccccc32)s1,,,300,,,300,100,,300,,inactive,,inactive,,,,
COc1cc(/C=N/NC(=O)Nc2nc3c(ccc4ccccc43)s2)cc(OC)c1,,,,inactive,,,,,,Toxic,inactive,Non-toxic,inactive,Non-toxic,,,
O=C(N/N=C/c1ccc(Br)cc1)Nc1nc2c(ccc3ccccc32)s1,292,60,100,,100,300,100,100,100,,,,,,,Non-toxic,Active
COc1cc(/C=N/NC(=O)Nc2nc3c(ccc4ccccc43)s2)cc(OC)c1OC,,,,,300,100,100,300,300,,,,,,inactive,,
O=C(N/N=C/c1ccc(F)cc1)Nc1nc2c(ccc3ccccc32)s1,278,57,100,,100,300,300,300,300,,,,,,,Non-toxic,Active
O=C(N/N=C/c1ccccc1[N+](=O)[O-])Nc1nc2c(ccc3ccccc32)s1,,,300,inactive,300,100,,,,,,,inactive,Non-toxic,,,
CN(C)c1ccc(/C=N/NC(=O)Nc2nc3c(ccc4ccccc43)s2)cc1,,,300,inactive,300,300,300,,,,,,inactive,,,,
O=C1NC(=O)C(c2ccccc2)(c2ccccc2)N1 [PHENYTOIN],,,,,,100,100,30,30,,inactive,,,,inactive,,
C/C(=N\NC(=O)Nc1nc2c(ccc3ccccc32)s1)c1ccccc1,,,300,inactive,300,,100,,,,,Non-toxic,inactive,,,,
